Compounds with a hit are over-represented: about 9.4% of the library has one in this group of screens.
Beta apoptosis: blocks beta cell apoptosis | protection from apoptosis, % (no concentration beside the values) | INS-1E cytokine-induced death, ATP luminescence, 48 h; percent of positive-control rescue, neutral wells zero | 300,000 tested, 0.8% active;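 active means Every replicate reaches about 75%, or at least half do and their mean reaches it too, limit read from the data; inconclusive means At least half of replicates reach the limit but their mean does not; inactive means Under half of replicates reach the limit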;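 further: 0% = cytokine-treated negative control wells and 100% = positive control rescue; higher means more ATP so stronger rescue from cytokine killing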
SKKanGAS inh: inhibitors of SKKanGAS S. pyogenes growth in kanamycin (SK-promoter or general growth effect); 300,000 tested, 1.3% active; inhibition, % at 7.5 µM; BacTiter-Glo, 6 h;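 active means mean replicate score, as percent of positive control median, at least 50; inconclusive means mean below 50 but one replicate at or above 50; inactive means mean and every replicate below 50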;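 further: strain carries kanamycin resistance gene driven by streptokinase promoter and grows in 40 µg/ml kanamycin; loss of luminescence reflects streptokinase promoter inhibition or plain growth inhibition; 0% = median of DMSO wells and 100% = positive control at its reference dose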
Mdm2-MdmX inh: disrupts the human Mdm2-MdmX interaction | SaOS-2 split-luciferase Mdm2/MdmX complementation, luminescence | 330,000 tested, 3% active | inhibition, % at 8 µM | AID 485346 | O15151+Q00987;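 active means inhibition of at least 50% at 8 µM in the primary screen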
Lmaj promast: Leishmania major promastigote growth inhibition. inhibition, % at 10 µM. Leishmania major promastigotes, resazurin fluorescence viability. 200,000 tested, 9% active; in the data active means inhibition above about 50%;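 further: promastigotes grown with compound for 44 hours at 28 °C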
CSC inhib: blocks cancer stem cells. cancer stem cell-like cells viability, luminescence. inhibition, % at 7.5 µM. 300,000 tested, 1.1% active. AID 2717; in the data active means inhibition above about 75%; inconclusive means no clear call, values can overlap the other calls; tested in HMLE shEcad cells
T cruzi inh: T. cruzi replication inhibition. T. cruzi beta-gal in NIH3T3, luminescence, 90 h. inhibition, % (test concentration not listed). 300,000 tested, 1.4% active;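 active means mean inhibition across valid replicates above about 55%, limit read from the data; inconclusive means mean below that limit but half or more replicates reach it; inactive means mean below it, under half of replicates reach it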;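 further: signal also drops with host cell toxicity which is not excluded here; 0% = plate median of DMSO wells and 100% = zero luminescence signal; higher percent means less beta-gal luminescence so fewer parasites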
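System: Mouse NIH/3T3 fibroblasts infected with β-gal-expressing T. cruzi Tulahuen C4 | Quantity: NIH/3T3 cells, 5,000 per well | Reagent: 5000 reporter trypomastigotes per well | Dosing: Compound pinned at 50 nL/well, DMSO | Schedule: 3 h host attachment, then at least 90 h co-culture | Detection: GalScreen luminescence, 60 min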
Numbers without * were called inactive; ? = inconclusive; nt = not tested or not shown.

SMILES	Beta apoptosis	SKKanGAS inh	Mdm2-MdmX inh	Lmaj promast	CSC inhib	T cruzi inh
CCCCN1C(=O)C(=O)N(CC(=O)c2ccc3c(c2)OCO3)C1=O	-2	-2	-8	nt	4	-16
COc1ccc(-n2cc3ccc([N+](=O)[O-])cc3n2)cc1	-7	0	-210	nt	1	17
O=C(OCn1ncc(Cl)c(Cl)c1=O)c1ccccc1Cl	101*	13	nt	101*	-50	58*
CC(C)NCC#CCOc1ccc(Cl)cc1	-11	0	-16	6	-13	8
CCc1cccc(C)c1NC(=O)CSc1nc(-c2ccccc2F)nc2nc[nH]c12	-8	3	-18	62*	1	12
Cc1ccc(N2CCN(c3ccc(C)cc3)C2c2cccnc2)cc1	-5	8	7	86*	1	59*
CC(=O)c1cccc(CN2CCCCC2C(=O)Nc2ccc(Oc3ccccc3)nc2)c1 (stereo not given)	-8	15	-32	nt	-14	-7
O=C(COc1ccc2ccc(=O)oc2c1)N1CCN(c2ccccc2)CC1	-6	-4	14	69*	2	1
Cc1cc(C)cc(C(=O)N(c2ccccn2)C(C)c2ccco2)c1 (stereo not given)	nt	7	-23	-3	-3	2
COc1cccc(CNCCO)c1OCc1ccc(Cl)cc1	0	-1	33	6	nt	-11
O=C1c2[nH]nc(-c3ccccc3O)c2C(c2ccccc2)N1Cc1ccco1 (stereo not given)	2	9	18	78*	8	4
CCOc1ccc(NC(=O)c2ccccc2O)cc1	3	2	-120	-12	-11	-4
CCCN1CCC(=NNc2ccc(S(=O)(=O)N3CCOCC3)cc2[N+](=O)[O-])CC1	11	3	43	100*	65	-13
CCc1nc(SCC(=O)Nc2ccccc2)c2c(=O)n(C)c(=O)n(C)c2n1	2	-9	1	nt	8	-6
O=S1(=O)NC(=NCCc2ccccn2)c2ccccc21	-3	3	11	-2	-22	-4
Cn1nccc1C(=O)NC1CCCc2c1cnn2-c1ccc(C(C)(C)C)cc1 (stereo not given)	116*	1	20	nt	-6	-6
Cc1ccc(CN2C(=O)CSc3ccc(C(=O)NCCN4CCOCC4)cc32)cc1	12	2	17	20	-6	4
COc1cc(OC)cc(C(=O)N[C@H](C(=O)OCC(=O)Nc2ccc(F)c(F)c2)C(C)C)c1	-7	5	39	2	-1	1
O=C(OCC(=O)N1CCN(S(=O)(=O)c2ccccc2)CC1)c1ccc([N+](=O)[O-])o1	2	12	-13	95*	-9	4
Cc1ccc2cc3cc(C(=O)NCCCN4CCCC4)oc3nc2c1	-4	4	5	nt	-17	22
O=C(COC(=O)c1ccc(F)c(S(=O)(=O)N2CCOCC2)c1)NCCc1ccccc1	-4	-11	6	nt	-2	0
c1ccc(N2CCN(c3ccccc3)C2c2cccnc2)cc1	0	9	9	92*	-3	36
Cc1ncc(CN2CCN(Cc3ccccc3)C(CCO)C2)s1 (stereo not given)	-6	-4	4	-3	3	19
Cc1cccc2cc(CN(Cc3ccccc3)C(=S)NCCCN(C)C)c(=O)[nH]c12	-5	nt	31	78*	2	24
O=C(Nc1nc2ccccc2s1)Nc1ccc([N+](=O)[O-])cc1Cl	9	4	42	nt	10	-4
SMILES	Beta apoptosis	SKKanGAS inh	Mdm2-MdmX inh	Lmaj promast	CSC inhib	T cruzi inh
CC(NCC(O)c1ccc([N+](=O)[O-])cc1)C12CC3CC(CC(C3)C1)C2 (stereo not given)	6	3	19	nt	9	25
CNS(=O)(=O)c1ccc(NC(=O)c2cnn3c(C(F)F)cc(-c4ccccc4)nc23)cc1	22	53*	27	6	-6	2
CN(C)CCCn1c(SCC(=O)N2c3ccccc3Sc3ccccc32)nc2ccccc2c1=O	-1	11	nt	101*	30	58*
CCc1ccc(NC(=O)Cc2ccc(-n3cccc3)cc2)cc1	-5	4	12	86*	20	14
C#CCOCCOCCOCCNc1nc(N2CCN(C(=O)CCCCCCCCCCNC(=O)[C@H](CCCN=C(N)N)n3cc(C[C@@H](C)CC)nn3)CC2)nc(N2CCN(C(=O)CCCCCCCCCCNC(=O)[C@@H]([C@H](C)CC)n3cc(CCCCCN)nn3)CC2)n1	107*	nt	43	nt	168*	nt
O=C1Nc2ccc(Br)cc2C1(O)c1ccccc1 (stereo not given)	-3	5	9	nt	6	2
Cc1ccc(S(=O)(=O)CC(CN2CCCCC2)N2CCCCC2)cc1 (stereo not given)	nt	-8	nt	97*	nt	3
CCCCn1c(N)c(N(CC(C)C)C(=O)c2cccc(OCc3ccccc3)c2)c(=O)[nH]c1=O	1	-1	14	nt	10	15
CCN(CC(=O)NCCC1=CCCCC1)S(=O)(=O)c1ccccc1	0	12	-7	nt	3	1
O=C(NC(=S)Nc1ccc(CN2CCOCC2)cc1)c1cccc([N+](=O)[O-])c1	6	6	-30	19	-12	-3
CN(Cc1cc(=O)n2ccsc2n1)c1ccccc1	-4	2	10	3	3	-9
CCOc1ccc(Cl)cc1S(=O)(=O)N1CCN(c2ccc(C)c(C)c2)CC1	nt	-7	19	89*	35	-6
O=C(/C=C/c1ccc2c(c1)OCO2)Nc1cc(S(=O)(=O)N2CCOCC2)ccc1N1CCOCC1	-1	-2	24	64*	6	7
Cc1ccc(S(=O)(=O)Nc2cccc3c2O[C@H](CN(C)C(=O)Nc2cccc4ccccc24)[C@H](C)CN([C@H](C)CO)C3=O)cc1	-1	nt	15	nt	-10	nt
COc1ccccc1C(=O)NC(=O)COC(=O)c1nc2nc(C)cc(C)n2n1	nt	2	-1	nt	2	-4
CCOC(=O)c1cn2nc(Oc3cccc(C(F)(F)F)c3)ccc2n1	-4	-4	9	nt	-6	-25
CC(=NNC(=O)c1ccc(NS(=O)(=O)c2cccs2)cc1)c1ccc(OCC(N)=O)cc1	-4	nt	0	nt	-4	nt
CCSc1nnc(NC(=O)CSc2nnc(CNC(=O)c3ccccc3F)o2)s1	-7	9	16	85*	3	7
O=C(Nc1ccncc1)c1cccc(S(=O)(=O)N2CCN(c3ccc(F)cc3)CC2)c1	3	-8	31	nt	7	58*
CC1CCN(C2CCN(C(=O)c3ccccc3F)CC2)CC1	-5	0	14	nt	0	-32
CN(c1ccccc1)S(=O)(=O)c1ccc(Cl)c(C(=O)NCc2ccccc2CN2CCCC2)c1	-10	nt	23	nt	4	nt
COc1ccc(/C=C/C(=O)c2ccc(NC3=NCCCS3)cc2)cc1OC	13	22	19	100*	52	42
Cc1nn(-c2ccc(F)cc2)c(C)c1CN1CCN(CCc2ccccc2)C(CCO)C1 (stereo not given)	-2	0	-12	79*	14	10
CC(C)c1nnc(SCC(=O)NC2CCCCC2)n1C	0	-2	-9	nt	-1	3
CN(Cc1cn(C)nc1-c1ccc(Oc2ccccc2)cc1)Cc1cnc2ccccn12	19	15	23	78*	5	16
COc1ccc(N2CCN(C(=O)c3ccc(NC(=O)C4=CSCCO4)cc3)CC2)cc1	nt	13	-8	nt	-7	0
Cc1ccc(S(C)(=O)=O)cc1S(=O)(=O)Nc1ccccc1	3	4	-13	50*	-28	1

Assay outcomes: PubChem, several laboratories
